22 compounds from ChEMBL document CHEMBL3351811, “Synthesis of heteroaryl/aryl kojic acid conjugates as stimulators of glucose uptake by GLUT4 translocation” (Eur J Med Chem, 2014) can be followed below.

Type in all cases: cell-based
Data set [1] addresses T1, Solute carrier family 2, facilitated glucose transporter member 4 (Rattus norvegicus) (UniProt P19357).
T1 sequence (whole entry): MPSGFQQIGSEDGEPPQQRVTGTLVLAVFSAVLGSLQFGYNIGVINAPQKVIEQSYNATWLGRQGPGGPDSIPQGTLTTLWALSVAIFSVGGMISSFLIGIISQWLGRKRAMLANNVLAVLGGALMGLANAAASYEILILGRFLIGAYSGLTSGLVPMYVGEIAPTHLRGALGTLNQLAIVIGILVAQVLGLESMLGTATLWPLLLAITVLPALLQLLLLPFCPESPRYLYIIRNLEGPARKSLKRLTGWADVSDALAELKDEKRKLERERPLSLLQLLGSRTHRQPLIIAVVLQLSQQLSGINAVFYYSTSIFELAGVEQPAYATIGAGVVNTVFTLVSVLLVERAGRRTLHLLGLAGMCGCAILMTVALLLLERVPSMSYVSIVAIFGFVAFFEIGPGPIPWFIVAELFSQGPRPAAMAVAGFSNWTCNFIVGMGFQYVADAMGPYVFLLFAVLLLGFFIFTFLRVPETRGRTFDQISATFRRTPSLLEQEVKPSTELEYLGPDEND
Briefly: Stimulation of rat GLUT4-mediated glucose uptake in rat L6 cells expressing myc-tagged GLUT4 incubated for 16 hrs by scintillation counting based 2-[3H]DG uptake assay. In a few lines:
(§1)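 Differentiated L6-GLUT4myc myotubes (2% FBS, 6–7 days after seeding) exposed to compound for 16 h; insulin 100 nM as positive control. Uptake measured 5 min at room temperature in HEPES-buffered saline with 10 µM 2-DG (0.5 µCi/ml 2-[3H]DG), then lysis and scintillation counting. Cytochalasin B (25 µM) background subtracted. Duplicates normalized to total protein; percent stimulation versus control cells.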

The target in data set [2] is T1, Solute carrier family 2, facilitated glucose transporter member 4 (Rattus norvegicus). Briefly: Stimulation of rat GLUT4-mediated glucose uptake in rat L6 cells expressing myc-tagged GLUT4 at 10 uM incubated for 16 hrs by scintillation counting based 2-[3H]DG uptake assay. In a few lines:
as §1

For data set [3] the target is unchanged. The data set is described as follows: Induction of rat GLUT4 translocation in rat L6 cells expressing myc-tagged GLUT4 incubated for 3 hrs by antibody-coupled colourimetric assay. In a few lines: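 L6-GLUT4myc myotubes, non-permeabilized, treated 3 h with vehicle (DMSO), insulin 100 nM or compound at 5, 10, 25 µM. Fixed in 3% paraformaldehyde 30 min, glycine-quenched, milk-blocked, then anti-myc 1.0 µg/ml 1 h. HRP secondary with o-phenylenediamine read-out at OD 492 nm. Triplicates, three independent experiments; expressed as fold over unstimulated cells.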

Data set [4] shares this target. The data set is described as follows: Stimulation of rat GLUT4-mediated glucose uptake in rat L6 cells expressing myc-tagged GLUT4 at 10 uM incubated for 16 hrs in presence of 1 uM PI3K inhibitor wortmannin by scintillation counting based 2-[3H]DG uptake assay. In a few lines: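 Differentiated L6-GLUT4myc myotubes treated with compound at 10 µM, with wortmannin (1 µM) present for the final hour. Uptake then measured 5 min at room temperature in HEPES-buffered saline with 10 µM 2-DG (0.5 µCi/ml 2-[3H]DG), followed by lysis and scintillation counting. Cytochalasin B (25 µM) nonspecific uptake subtracted; duplicates normalized to protein, expressed versus control.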

Data set [5] deals with L6. Briefly: Toxicity in rat L6 cells expressing myc-tagged rat GLUT4 assessed as inhibition of glucose uptake at 10 uM incubated for 16 hrs by scintillation counting based 2-[3H]DG uptake assay. As to conditions: l6, 16 h. In a few lines:
as §1

Active and inactive are the calls of the source. The rule behind the calls is not given here.

Regarding `COc1ccc(OC)c(C(c2oc(CO)cc(=O)c2O)c2c[nH]c3ccccc23)c1` (stereo not given), the Activity result in data set [1] and in data set [3] was “Dose-dependent effect” each time. The fold change (FC) in data set [2] turned out to be 1.21. For the same compound, the outcome in data set [4] was inactive.
In the case of `O=c1cc(CO)oc(C(c2ccccc2)c2c[nH]c3ccccc23)c1O` (stereo not given), the Activity entry in data set [5] is reported as “Toxic”. For the same compound, in data set [2], the result was inactive.
On the same counts, the results for `O=c1cc(CO)oc(C(c2ccccc2)c2c(-c3ccccc3)[nH]c3ccccc23)c1O` (stereo not given) are “Toxic” and “inactive”.
On the same counts, the results for `O=c1cc(CO)oc(C(c2ccc(F)cc2)c2c[nH]c3ccccc23)c1O` (stereo not given) are “Toxic” and “inactive”.
Take `N#Cc1ccc2[nH]cc(C(c3ccccc3)c3oc(CO)cc(=O)c3O)c2c1` (stereo not given): in data set [2], the result was inactive.
As to `Cc1ccc(C(c2ccccc2)c2oc(CO)cc(=O)c2O)s1` (stereo not given), the fold change (FC) in data set [2] came out at 1.21. The Activity result in data set [3] was “Dose-dependent effect”. Also, in data set [4], the outcome was inactive.
Consider `CCCCC(c1oc(CO)cc(=O)c1O)c1c[nH]c2ccccc12` (stereo not given), for which, in data set [2], the result was inactive.
As for `O=c1cc(CO)oc(C(Sc2ccccc2)c2ccccc2)c1O` (stereo not given), the Activity result in data set [1] and in data set [3] was “Dose-dependent effect” throughout. This compound also came in with a fold change (FC) in data set [2] of 1.33. The outcome in data set [4] was inactive.
On to `COc1ccc2[nH]cc(C(c3ccccc3)c3oc(CO)cc(=O)c3O)c2c1` (stereo not given), for which the Activity entry in data set [1] and in data set [3] was “Dose-dependent effect” in each case. For the same compound, in data set [2], the fold change (FC) turned out to be 1.25. For the same compound, the outcome in data set [4] was inactive.
With `O=c1cc(CO)oc(C(c2ccccc2)c2cn(Cc3ccccc3)c3ccccc23)c1O` (stereo not given), the Activity entry in data set [5] was “Toxic”. The result in data set [2] was inactive.
As for `O=c1cc(CO)oc(C(c2ccc(Cl)cc2)c2c[nH]c3ccccc23)c1O` (stereo not given), the Activity entry in data set [5] is recorded as “Toxic”. In data set [2], the result was inactive.
In the case of `COc1ccc(SC(c2ccccc2)c2oc(CO)cc(=O)c2O)cc1` (stereo not given), the Activity entry in data set [1] and in data set [3] was “Dose-dependent effect” each time. The compound also yielded a fold change (FC) in data set [2] of 1.38. Further, the outcome in data set [4] was inactive.
On to `O=c1cc(CO)oc(C(c2ccc3ccccc3c2)c2c[nH]c3ccccc23)c1O` (stereo not given), for which, in data set [5], the Activity entry is given as “Toxic”. In data set [2], the outcome was inactive.
`COc1ccc(C(c2oc(CO)cc(=O)c2O)c2c[nH]c3ccccc23)cc1` (stereo not given): the Activity entry in data set [5] is on record as “Toxic”. Besides, the outcome in data set [2] was inactive.
In turn, `O=c1cc(CO)oc(C(c2ccccc2)c2ccc(O)cc2)c1O` (stereo not given) came in with a fold change (FC) in data set [2] of 1.34. Besides, the Activity entry in data set [3] was “Dose-dependent effect”. The outcome in data set [4] was inactive.
Take `O=c1cc(CO)oc(C(c2ccccc2)c2csc3ccccc23)c1O` (stereo not given): in data set [2], the result was inactive.
As for `CCCCCn1cc(C(c2ccccc2)c2oc(CO)cc(=O)c2O)c2ccccc21` (stereo not given), the Activity entry in data set [5] is given as “Toxic”. The result in data set [2] was inactive.
For `CCCCCCCCC(c1oc(CO)cc(=O)c1O)c1c[nH]c2ccccc12` (stereo not given), in data set [2], the outcome was inactive.
Regarding `Cn1cc(C(c2ccccc2)c2oc(CO)cc(=O)c2O)c2ccccc21` (stereo not given), the outcome in data set [2] was inactive.
As for `O=c1cc(CO)oc(C(c2ccc(Br)cc2)c2c[nH]c3ccccc23)c1O` (stereo not given), the Activity entry in data set [5] is given as “Toxic”. In data set [2], the result was inactive.
As to `O=c1cc(CO)oc(C(c2ccccc2)c2ccc[nH]2)c1O` (stereo not given), the outcome in data set [2] was inactive.
With `COc1cccc(C(c2oc(CO)cc(=O)c2O)c2c[nH]c3ccccc23)c1OC` (stereo not given), the Activity entry in data set [1] and in data set [3] was “Dose-dependent effect” each time. In data set [2], this compound displayed a fold change (FC) of 1.25. Further, the result in data set [4] was inactive.
